Test [1] relates to Saccharomyces cerevisiae. As to the kind of experiment: Substrate activity against yeast hexokinase as 1:1 Mg complexes at 5.0 mM. The procedure, abridged:
(§1)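 Hexokinase activity read at 22 °C as A340 change, coupled to glucose-6-phosphate dehydrogenase, in 0.05 M Tris-HCl pH 7.6 with 6.6 mM MgCl2, 10 mM α-D-glucose and 0.93 mM NADP. Donor was 5.0 mM MgATP derivative (1:1 Mg complex) in place of ATP. Yeast HK was isoelectric-focused. Rat HK I and III came from electrofocused liver extract, HK II from dialysed muscle extract.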

Test [2] deals with T1, Hexokinase-2 (Rattus norvegicus) (UniProt P27881).
T1 sequence (whole entry): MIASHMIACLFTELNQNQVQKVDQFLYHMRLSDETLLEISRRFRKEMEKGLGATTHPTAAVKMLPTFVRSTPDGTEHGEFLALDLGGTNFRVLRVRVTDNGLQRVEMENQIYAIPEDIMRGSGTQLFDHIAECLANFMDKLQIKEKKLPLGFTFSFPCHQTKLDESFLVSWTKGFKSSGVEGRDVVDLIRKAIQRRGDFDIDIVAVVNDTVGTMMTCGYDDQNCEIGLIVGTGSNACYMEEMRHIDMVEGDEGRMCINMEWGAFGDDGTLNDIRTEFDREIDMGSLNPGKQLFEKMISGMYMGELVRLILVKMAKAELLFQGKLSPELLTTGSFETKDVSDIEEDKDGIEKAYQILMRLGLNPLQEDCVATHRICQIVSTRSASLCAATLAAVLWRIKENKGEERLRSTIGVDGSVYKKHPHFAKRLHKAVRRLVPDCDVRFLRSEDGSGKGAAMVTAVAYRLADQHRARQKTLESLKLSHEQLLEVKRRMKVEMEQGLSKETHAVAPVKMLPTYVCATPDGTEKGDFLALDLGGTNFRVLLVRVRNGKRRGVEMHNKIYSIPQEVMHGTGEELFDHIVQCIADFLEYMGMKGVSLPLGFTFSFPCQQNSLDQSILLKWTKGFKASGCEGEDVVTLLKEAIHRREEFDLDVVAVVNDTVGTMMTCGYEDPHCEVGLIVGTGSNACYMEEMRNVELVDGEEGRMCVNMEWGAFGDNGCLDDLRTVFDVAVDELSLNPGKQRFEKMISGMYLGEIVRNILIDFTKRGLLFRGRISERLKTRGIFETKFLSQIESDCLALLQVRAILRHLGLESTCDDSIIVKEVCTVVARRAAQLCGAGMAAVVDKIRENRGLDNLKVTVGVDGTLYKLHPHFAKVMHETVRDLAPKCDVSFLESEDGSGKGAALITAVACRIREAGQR
Put plainly: Substrate activity against Rat hexokinase II as 1:1 Mg complex at 5.0 mM. The procedure, abridged: as §1

In test [3] the target is T2, Hexokinase-1 (Rattus norvegicus) (UniProt P05708).
T2 sequence (whole entry): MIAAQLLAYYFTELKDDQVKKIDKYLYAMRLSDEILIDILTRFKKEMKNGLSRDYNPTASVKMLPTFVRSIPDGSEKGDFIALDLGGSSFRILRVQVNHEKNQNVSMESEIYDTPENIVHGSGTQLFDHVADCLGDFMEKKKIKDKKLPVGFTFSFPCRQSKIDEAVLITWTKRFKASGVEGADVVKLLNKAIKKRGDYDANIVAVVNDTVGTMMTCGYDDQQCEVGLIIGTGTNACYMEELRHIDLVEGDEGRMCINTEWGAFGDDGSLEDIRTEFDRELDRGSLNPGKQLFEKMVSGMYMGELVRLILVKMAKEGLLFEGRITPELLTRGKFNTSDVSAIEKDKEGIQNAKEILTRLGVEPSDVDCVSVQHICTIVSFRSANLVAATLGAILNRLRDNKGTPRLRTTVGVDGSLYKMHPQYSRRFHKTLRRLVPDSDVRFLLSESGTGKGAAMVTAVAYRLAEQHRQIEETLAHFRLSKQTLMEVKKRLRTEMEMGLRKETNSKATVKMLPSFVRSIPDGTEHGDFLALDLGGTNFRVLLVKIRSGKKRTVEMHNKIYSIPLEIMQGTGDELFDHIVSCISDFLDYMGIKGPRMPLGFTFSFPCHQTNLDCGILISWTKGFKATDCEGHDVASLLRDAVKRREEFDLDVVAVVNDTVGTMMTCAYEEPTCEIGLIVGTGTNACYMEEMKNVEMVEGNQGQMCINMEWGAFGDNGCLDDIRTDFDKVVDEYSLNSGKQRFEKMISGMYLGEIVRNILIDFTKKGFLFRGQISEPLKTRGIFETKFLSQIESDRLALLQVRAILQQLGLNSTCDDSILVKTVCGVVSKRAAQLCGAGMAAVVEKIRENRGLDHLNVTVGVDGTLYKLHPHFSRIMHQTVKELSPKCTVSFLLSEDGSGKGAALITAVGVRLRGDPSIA
Put plainly: Substrate activity for rat hexokinase I as 1:1 Mg complex at 5.0 mM. The procedure, abridged: as §1

The species named for a further test is Rattus norvegicus. Put plainly: Compound was tested for the affinity to Rat pyruvate kinase relative to the normal substrate. Affinity is expressed as KM (ATP or ADP)/ Ki of inhibitor. It counts as functional.
Test [4] has as its target Thymidine kinase (Escherichia coli) (UniProt P23331). As to the kind of experiment: Compound was tested for the lose of thymidine kinase activity after 6 hr, at 0 degrees celsius, with 10 mM ATP derivative. values were expressed in percent.
The target of test [5] is T2, Hexokinase-1 (Rattus norvegicus). As to the kind of experiment: Time dependent inhibition of Hexokinase type I activity after 6 h, at 22 degrees celsius, at 5 mM compound.
A short description of test [6]: (§2) Extent of inactivation caused by the compound was reported. It counts as functional.
The subject of test [7] is Saccharomyces cerevisiae. As to the kind of experiment: Time dependent inhibition of hexokinase activity after 6 hr, at 22 degrees celsius, with 5 mM ATP derivative in yeast.
In test [8] the target is T3, Hexokinase-3 (Rattus norvegicus) (UniProt P27926).
T3 sequence (whole entry): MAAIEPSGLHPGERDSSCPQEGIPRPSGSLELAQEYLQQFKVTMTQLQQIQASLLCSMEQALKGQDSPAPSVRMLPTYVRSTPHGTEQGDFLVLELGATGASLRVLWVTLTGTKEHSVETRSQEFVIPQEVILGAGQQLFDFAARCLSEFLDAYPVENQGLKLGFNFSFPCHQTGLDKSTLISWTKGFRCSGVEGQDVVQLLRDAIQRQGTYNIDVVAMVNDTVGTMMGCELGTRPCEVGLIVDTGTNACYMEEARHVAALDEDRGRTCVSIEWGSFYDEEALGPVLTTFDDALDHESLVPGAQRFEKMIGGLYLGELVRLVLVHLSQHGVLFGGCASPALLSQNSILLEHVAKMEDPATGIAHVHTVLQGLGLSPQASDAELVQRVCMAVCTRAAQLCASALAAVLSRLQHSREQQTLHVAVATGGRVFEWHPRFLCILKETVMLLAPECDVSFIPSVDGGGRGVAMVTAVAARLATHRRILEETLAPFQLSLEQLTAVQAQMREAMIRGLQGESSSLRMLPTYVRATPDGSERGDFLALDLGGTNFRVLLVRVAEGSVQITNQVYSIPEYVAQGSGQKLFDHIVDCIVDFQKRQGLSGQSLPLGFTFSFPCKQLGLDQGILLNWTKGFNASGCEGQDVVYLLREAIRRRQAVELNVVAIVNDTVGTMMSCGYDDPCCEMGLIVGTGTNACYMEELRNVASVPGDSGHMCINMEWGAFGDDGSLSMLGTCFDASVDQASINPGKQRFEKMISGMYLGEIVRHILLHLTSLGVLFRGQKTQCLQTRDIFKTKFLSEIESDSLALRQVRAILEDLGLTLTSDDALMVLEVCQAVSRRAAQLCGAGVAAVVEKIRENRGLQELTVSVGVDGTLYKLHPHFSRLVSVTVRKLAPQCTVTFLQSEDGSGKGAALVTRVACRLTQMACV
Put plainly: Substrate activity for rat hexokinase III as 1:1 Mg complex at 5.0 mM. The procedure, abridged:
as §1

Test [9] deals with T1, Hexokinase-2 (Rattus norvegicus). As to the kind of experiment: Time dependent inhibition of hexokinase 2 activity after 6 h, at 5 mM compound.
In test [10] the target is Thymidine kinase (Escherichia coli) (UniProt P23331). As to the kind of experiment: Compound was tested for the initial inhibition of thymidine kinase by 1.4 mM compound in the presence of 5.7 mM ATP in Escherichia coli.
Sequence of Thymidine kinase (Escherichia coli) (P23331 whole entry, looked up): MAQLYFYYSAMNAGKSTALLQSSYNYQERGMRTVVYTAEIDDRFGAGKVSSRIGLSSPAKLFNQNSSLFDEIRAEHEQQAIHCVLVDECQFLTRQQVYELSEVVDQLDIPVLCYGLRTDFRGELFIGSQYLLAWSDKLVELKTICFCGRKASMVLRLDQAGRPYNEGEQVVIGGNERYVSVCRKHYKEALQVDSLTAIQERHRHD
The target of test [11] is T3, Hexokinase-3 (Rattus norvegicus). As to the kind of experiment: Time dependent inhibition of Hexokinase type III activity after 6 h, at 22 degrees celsius, at 5 mM.
The nature of test [12]: Compound was tested for substrate constants with rat hexokinase. Maximal velocity Vmax was reported. The procedure, abridged: (§3)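 Hexokinase KM and Vmax taken from linear double-reciprocal plots of initial velocity vs. nucleotide level. Assays at 22 °C, coupled to glucose-6-phosphate dehydrogenase (A340), in 0.05 M Tris-HCl pH 7.6 with 6.6 mM MgCl2, 10 mM glucose and 0.93 mM NADP. Yeast HK was isoelectric-focused. Rat HK I and III came from liver, HK II from muscle (male Sprague-Dawley).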

The nature of test [13]: Substrate concentration for half maximal velocity was reported for rat hexokinase I. Put shortly:
(§4)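 Coupled glucose-6-phosphate dehydrogenase/NADP assay: A340 rate at 22 °C in 0.05 M Tris-HCl pH 7.6 with 6.6 mM MgCl2, 10 mM α-D-glucose and 0.93 mM NADP, nucleotide varied. KM was taken from linear double-reciprocal plots. Rat HK I and III came from electrofocused, dialysed liver extract, HK II from dialysed muscle extract, and yeast HK was isoelectric-focused.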

A short description of test [14]: Substrate concentration for half maximal velocity was reported for yeast hexokinase. Put shortly:
as §4

The nature of test [15]: Substrate concentration for half maximal velocity was reported for rat hexokinase II. The procedure, abridged:
as §4

Test [16] is described as follows: Compound was tested for substrate constants with yeast hexokinase. Maximal velocity Vmax was reported. Put shortly: as §3
The nature of test [17]: Substrate concentration for half maximal velocity was reported for rat hexokinase III. Put shortly: as §4
The nature of test [18]: Tested for the velocity of 2.8 mM compound relative to that of 2.8 mM MgATP in the assay. The procedure, abridged: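 E. coli TK substrate test. 0.5 h after adding inhibitor, the mixture was diluted to 2.8 mM derivative in thymidine assay medium without ATP and with 1.42 mM MnCl2. Incubated 15 min at 37 °C, in the linear range. [14C]TMP formed was compared with that from 2.8 mM ATP under the same conditions.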

The nature of test [19]: as §2.
A short description of test [20]: Compound was tested for the affinity relative to the normal substrate. Affinity is expressed as KM (ATP or ADP)/ Ki of inhibitor.

Values joined by “and” are separate entries in the source; they are usually repeats but may differ in a detail not shown here. Identical values can stand only once.

For orientation: inhibition means how much of the control response was suppressed. In the case of `O=C(CI)NCCCCCCCCNc1ncnc2c1ncn2[C@@H]1O[C@H](COP(=O)(O)OP(=O)(O)OP(=O)(O)O)[C@@H](O)[C@H]1O`, the Relative velocity in the test on Saccharomyces cerevisiae [1] worked out at 1.82; in test [2] it was 1.26; in test [3], 1.79; in [8], 2.81. The same molecule yielded a Relative affinity in the test filed under Rattus norvegicus of 0.011. Besides, the inhibition in test [4] came out at 0%; in [5], 35%; in the test with Saccharomyces cerevisiae [7] it was 30%; in [9], 41%; in test [10] it was 19%; in [11], 47%. In test [6], this molecule had an Inactivation greater than 90%.
In general, Km refers to the concentration of substrate that gives half-maximal velocity. Take `CN(CCCN(C)C(=O)CCCCNc1ncnc2c1ncn2[C@@H]1O[C@H](COP(=O)(O)OP(=O)(O)OP(=O)(O)O)[C@@H](O)[C@H]1O)C(=O)CCCCNC(=O)OCc1ccccc1`: the Vmax was 45% and 35% and 23% in [12]; 75% in test [16]. For the same molecule, the Km in [13] is 180 µM; in [14] it was 320 µM; in [15], 270 µM; in test [17], 100 µM.
The molecule `CN(CCCCN(C)c1ncnc2c1ncn2[C@@H]1O[C@H](COP(=O)(O)OP(=O)(O)OP(=O)(O)O)[C@@H](O)[C@H]1O)C(=O)CCCCCNC(=O)CI` had a Velocity in test [18] greater than 13%. The inhibition was 53% in [4]; 0% in test [5]; 0% in test [9]; 11% in test [10]; 0% in test [11]. The Relative inactivation in test [19] was greater than 80. In [20], this molecule displayed a Relative affinity of 0.56.
